These results are taken from ChEMBL document CHEMBL4014309, “Development of an Acrylate Derivative Targeting the NLRP3 Inflammasome for the Treatment of Inflammatory Bowel Disease” (J Med Chem, 2017).

Data set [1] deals with NACHT, LRR and PYD domains-containing protein 3 (Mus musculus) (UniProt Q8R4B8). Put plainly: Inhibition of NLRP3 inflammasome in LPS-primed C57BL/6 mouse bone marrow derived macrophages assessed as reduction in ATP-induced pyroptosis at 100 to 250 nM preincubated for 1 hr followed by stimulation with ATP measured after 30 mins by LDH release assay. Summed up:
(§1)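 Bone marrow macrophages from C57BL/6 mice, differentiated with 20% L-cell medium, primed with LPS (1 µg/mL, 3 h). Test agent or vehicle was added for 1 h, then ATP (5 mM, 30 min) or nigericin (10 µM, 30 min). IL-1β in the medium was measured by ELISA. LDH in the medium was measured colorimetrically as % of total cellular LDH.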

Data set [2] has as its system Rattus norvegicus. Put plainly: Antiinflammatory activity in DNBS-induced Sprague-Dawley rat colitis model assessed as DNBS-induced macroscopic damage score at 1 mg/kg/day, ig for 6 days simulatneously with 6 days of DNBS-challenge (reference value: 8.6 +/- 0.6). Format: functional. Summed up:
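After intrarectal DNBS (15 mg/0.25 mL 50% ethanol), dosing was intragastric for 6 days (0.2 mL olive oil; 1 mg/kg/day dose in 1% methylcellulose). The whole excised colon was scored for macroscopic damage on a 0–6 point scale by two blinded observers. Values are mean ± SEM, n = 10.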

Data set [3] deals with Rattus norvegicus. Put plainly: Antiinflammatory activity in DNBS-induced Sprague-Dawley rat colitis model assessed as body weight recovery at 1 mg/kg/day, ig administered as methylcellulose suspension for 6 days simulatneously with 6 days of DNBS-challenge measured daily during compound dosing. Format: functional, organism-based. An outline of the steps:
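Colitis was induced with intrarectal DNBS (15 mg in 0.25 mL 50% ethanol). Intragastric treatment ran 6 days from the day of induction: 1 mg/kg/day in 1% methylcellulose, or 12.5–50 mg/kg/day in olive oil. Body weight change (g) was recorded at the end of treatment, mean ± SEM, n = 10.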

Data set [4] has as its system Rattus norvegicus. Put plainly: Toxicity in Sprague-Dawley rat assessed as body weight loss at 1 mg/kg/day, ig. Format: organism-based. Particulars: in vivo, po. Summed up: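 Rats received intrarectal DNBS (15 mg in 0.25 mL 50% ethanol) or none. Dosing was intragastric for 6 days from induction: compound 12.5–50 mg/kg/day in 0.2 mL olive oil, or dexamethasone 1 mg/kg/day in 0.2 mL 1% methylcellulose. Body weight change was recorded at end; n = 10, mean ± SEM.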

Data set [5] has as its system Rattus norvegicus. Put plainly: Anti-inflammatory activity in DNBS-induced Sprague-Dawley rat colitis model assessed as reduction in DNBS-induced increase in MPO levels in colon at 1 mg/kg/day, ig for 6 days simulatneously with 6 days of DNBS-challenge by ELISA. The class given is functional, organism-based. An outline of the steps:
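DNBS colitis (15 mg intrarectal in 50% ethanol) was treated by the intragastric route for 6 days from induction (1 mg/kg/day in 1% methylcellulose, or 12.5–50 mg/kg/day in olive oil). Colonic samples (30 mg) were taken adjacent and distal to the necrotic area, homogenized, and assayed for MPO by ELISA. Results are ng MPO per mg tissue, mean ± SEM, n = 10.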

Data set [6] has as its target NACHT, LRR and PYD domains-containing protein 3 (Mus musculus) (UniProt Q8R4B8). Description: Inhibition of NLRP3 inflammasome in LPS-primed C57BL/6 mouse bone marrow derived macrophages assessed as reduction in ATP-induced IL-1beta production at 10 to 250 nM preincubated for 1 hr followed by stimulation with ATP measured after 30 mins by ELISA. Summed up:
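C57BL/6 bone marrow macrophages, differentiated with 20% L-cell medium, were primed with LPS (1 µg/mL, 3 h). They were then exposed to compound or vehicle for 1 h and stimulated with ATP (5 mM, 30 min). IL-1β released into the medium was measured by ELISA.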

For data set [7], the system named is Rattus norvegicus. Description: Antiinflammatory activity in DNBS-induced Sprague-Dawley rat colitis model assessed as reduction in DNBS-induced spleen weight increase by measuring increase in spleen weight at 1 mg/kg/day, ig administered as methylcellulose suspension for 6 days simulatneously with 6 days of DNBS-challenge measured daily during compound dosing (reference value: 39.3%). The class given is functional. Also on record: scale not given: the % may be the effect or the level left. An outline of the steps: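 Spleen weight was used as an index of systemic inflammation. Rats had intrarectal DNBS (15 mg/0.25 mL 50% ethanol) and 6 days of intragastric dosing: 1 mg/kg/day in 1% methylcellulose, or 12.5–50 mg/kg/day in 0.2 mL olive oil. The spleen was weighed at sacrifice and expressed as percent increase versus control, n = 10.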

In data set [8] the test system is Rattus norvegicus. Description: Anti-inflammatory activity in DNBS-induced Sprague-Dawley rat colitis model assessed as DNBS-induced TNFalpha levels in colon at 1 mg/kg/day, ig for 6 days simulatneously with 6 days of DNBS-challenge by ELISA (reference value: 5.9 +/- 0.6 pg/mg). The class given is functional.
The target of data set [9] is NACHT, LRR and PYD domains-containing protein 3 (Mus musculus) (UniProt Q8R4B8). Description: Inhibition of NLRP3 inflammasome in LPS-primed C57BL/6 mouse bone marrow derived macrophages assessed as reduction in nigericin-induced IL-1beta production at 10 to 250 nM preincubated for 1 hr followed by stimulation with nigericin measured after 30 mins by ELISA. An outline of the steps:
as §1
Background: An ELISA detects its analyte on a solid surface through an enzyme-linked reagent.

Data set [10] has as its system Rattus norvegicus. Description: Anti-inflammatory activity in DNBS-induced Sprague-Dawley rat colitis model assessed as DNBS-induced IL-1beta levels in colon at 1 mg/kg/day, ig for 6 days simulatneously with 6 days of DNBS-challenge by ELISA (reference value: 22.3 +/- 2.9 ng/mg). Format: functional.
The target in data set [11] is NACHT, LRR and PYD domains-containing protein 3 (Mus musculus) (UniProt Q8R4B8). Put plainly: Inhibition of NLRP3 inflammasome in LPS-primed C57BL/6 mouse bone marrow derived macrophages assessed as reduction in nigericin-induced pyroptosis at 100 to 250 nM preincubated for 1 hr followed by […] measured after 30 mins by LDH release assay. Summed up: as §1
NACHT, LRR and PYD domains-containing protein 3 (Mus musculus), sequence (Q8R4B8 whole entry, the tested form may be a part): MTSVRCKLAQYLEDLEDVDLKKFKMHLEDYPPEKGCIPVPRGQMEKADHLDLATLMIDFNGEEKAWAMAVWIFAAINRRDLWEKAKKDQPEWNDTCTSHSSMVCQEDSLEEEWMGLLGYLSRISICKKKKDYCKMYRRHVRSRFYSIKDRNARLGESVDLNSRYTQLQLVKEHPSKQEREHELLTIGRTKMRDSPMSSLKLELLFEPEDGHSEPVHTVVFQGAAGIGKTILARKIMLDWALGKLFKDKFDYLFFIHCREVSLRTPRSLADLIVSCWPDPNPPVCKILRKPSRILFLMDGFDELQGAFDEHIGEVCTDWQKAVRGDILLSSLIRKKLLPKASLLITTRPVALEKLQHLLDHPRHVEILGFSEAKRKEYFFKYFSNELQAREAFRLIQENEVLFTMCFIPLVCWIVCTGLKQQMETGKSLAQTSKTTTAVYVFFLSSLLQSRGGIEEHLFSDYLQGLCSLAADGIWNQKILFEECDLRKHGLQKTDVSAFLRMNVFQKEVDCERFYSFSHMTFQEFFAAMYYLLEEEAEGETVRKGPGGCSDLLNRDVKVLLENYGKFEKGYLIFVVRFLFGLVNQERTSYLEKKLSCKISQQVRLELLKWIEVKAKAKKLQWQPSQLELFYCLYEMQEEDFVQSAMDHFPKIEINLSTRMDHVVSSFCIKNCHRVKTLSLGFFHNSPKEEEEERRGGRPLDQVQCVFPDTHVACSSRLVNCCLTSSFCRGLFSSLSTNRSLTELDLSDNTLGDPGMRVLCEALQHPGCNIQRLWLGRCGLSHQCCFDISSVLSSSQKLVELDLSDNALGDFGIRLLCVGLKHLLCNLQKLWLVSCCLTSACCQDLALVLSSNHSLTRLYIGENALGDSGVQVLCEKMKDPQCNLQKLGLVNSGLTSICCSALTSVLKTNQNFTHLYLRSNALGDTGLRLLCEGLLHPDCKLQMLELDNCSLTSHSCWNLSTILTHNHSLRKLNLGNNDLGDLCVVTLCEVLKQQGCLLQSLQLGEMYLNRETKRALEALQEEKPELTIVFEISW
Background: LDH in the medium is a marker of cell lysis.

Active and inactive are the calls of the source. No cut-off for these calls is given here.

For `C[C@@H]1C[C@H]2[C@@H]3CCC4=CC(=O)C=C[C@]4(C)[C@@]3(F)[C@@H](O)C[C@]2(C)[C@@]1(O)C(=O)CO` [DEXAMETHASONE], the inhibition entry in [1] and in [11] was “Active” in each case. Besides, in the data set with Rattus norvegicus [2], the Activity_index is on record as 2. The outcome with Rattus norvegicus [3] was inactive. Moreover, the Activity result in the data set on Rattus norvegicus [4] is “Toxic”; with Rattus norvegicus [7], 1.6%; in the data set with Rattus norvegicus [8], 2.2 pg/mg; in the data set with Rattus norvegicus [10], 6.7 ng/mg. Moreover, in the data set on Rattus norvegicus [5], the result was Active. Besides, the inhibition entry in data set [6] and in data set [9] was “inactive” throughout.
